From ChEMBL document CHEMBL4725355, “Design, Synthesis, and Preclinical Evaluation of 3-Methyl-6-(5-thiophenyl)-1,3-dihydro-imidazo[4,5-b]pyridin-2-ones as Selective GluN2B Negative Allosteric Modulators for the Treatment of Mood Disorders” (J Med Chem, 2020) come the findings set out here.

As a reminder, the pIC50 is −log10 of the IC50, conventionally taken in molar units. For orientation: solubility means the concentration that dissolves in the medium under given conditions. The efflux ratio is a quotient of directional permeabilities that is used to spot active efflux. As a reminder, the pKi is the Ki on a negative log10 scale, so that one unit is a factor of ten. High values mean a low Ki, low ones a high Ki. One may read the clearance as the volume of plasma or blood freed of the substance per unit of time. A higher clearance goes with efficient removal. The half-life is the time needed for the level to fall by half in the phase considered. Lower therefore signals fast loss. As a reminder, the Cmax is the peak of the concentration-time curve. As usually defined, the bioavailability is dose-corrected exposure relative to a reference, in per cent.

pIC50, pKi: −log10 of the molar value. Values after ≈ are worked out from the molar mass of the structure shown. Bounds are passed on as bounds.

Data set [1] is described as follows: Negative allosteric modulation of human GluN1a/GluN2B receptor expressed in CHO cells assessed as inhibition of glutamate and glycine-induced calcium flux preincubated for 5 mins followed by glutamate and glycine addition and measured after 5 mins by calcium 5 dye based FLIPR assay. The data set is classed as cell-based. The gist of the method:
(§1)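 Tet-On CHO T-Rex cells expressing hGluN1a with GluN2A, 2B, 2C or 2D, plated at 20,000 cells/well and induced 24 h before the assay in the presence of ketamine. Cells loaded 1 h at room temperature with Calcium 5 dye, pH 7.4 HEPES buffer. Compound added 5 min, then glutamate (~EC80) plus 10 µM glycine for 5 min; FLIPR fluorescence normalized to control wells. Three independent runs in duplicate (two for some).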
Background: A change in cytosolic calcium serves as a functional read-out for many receptors and channels.

Data set [2] can be described thus: Solubility of compound in phosphate buffer at pH 2 measured after 3 days. The format is physicochemical. As to conditions: time 3 day. The procedure, abridged:
(§2)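 Solubility in aqueous buffer at pH 2 and pH 7, and in simulated gastric and intestinal fluids.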

The nature of data set [3]: Solubility of compound in phosphate buffer at pH 7 measured after 3 days. The data set is classed as physicochemical. Conditions: time 3 day. The gist of the method: as §2
Data set [4] can be described thus: Efflux ratio of apparent permeability across basolateral to apical side over apical to basolateral side in MDCK-MDR1 cells at 5 uM measured after 60 mins by LC-MS/MS analysis. Conditions: dog. The format is ADME, cell-based, Canis lupus familiaris. The procedure, abridged: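 MDCK-MDR1 cells, passages 6-30, seeded at 3.4×10^5 cells/cm² and cultured 3 days. Test compound at 5 µM final (1% DMSO) in HBSS, pH 7.4, applied to the donor side. A→B and B→A runs at 37 °C for 60 min, in duplicate, quantified by LC/MS/MS. Efflux ratio taken as B-A/A-B; monolayer integrity checked by lucifer yellow.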

The target of data set [5] is Voltage-gated inwardly rectifying potassium channel KCNH2 (Homo sapiens, UniProt Q12809). In words: Inhibition of human ERG expressed in CHO cells measured after 5 mins by Qpatch method. The format is cell-based. The gist of the method: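 CHO cells stably expressing hERG, whole-cell QPatch. Vehicle applied 5 min, then 0.3, 3.0, 10 and 30 µM in rising order, each concentration applied twice. Current measured after 5 min as the average of 3 voltage pulses; block taken relative to vehicle pretreatment, mean ± SEM.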

The nature of data set [6]: Displacement of 3-[3H] 1-(azetidin-1-yl)-2-[6-(4-fluoro-3-methyl-phenyl)pyrrolo[3,2-b]pyridin-1-yl]ethanone from GluN1a/GluN2B receptor in rat cortex membranes measured after 2 hrs by liquid scintillation counting method. The data set is classed as cell membranes. The gist of the method: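 Rat adult cortex was homogenized in 50 mM Tris pH 7.4, and membranes were washed by centrifugation. Membranes were incubated with the [3H] pyrrolopyridine tracer and test compound for 2 h at room temperature with shaking. Non-specific binding was defined with 10 µM CP-101,606. Bound tracer was separated by filtration on PEI-soaked GF/B filters and counted by liquid scintillation. Ki was obtained from a competition fit using tracer Kd; three independent runs in duplicate.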

Data set [7] in a line: Metabolic stability in human liver microsomes assessed as extraction ratio at 1 uM after 5 to 60 mins in presence of NADPH by LC-MS/MS analysis. The format is ADME, Microsome. As to conditions: time 5-60 min, read-out: ERH. The gist of the method:
(§3)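 Human and rat liver microsomes, run in duplicate; stability reported as microsomal extraction ratio.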
In general terms: Microsomes from liver hold many membrane-bound enzymes, among them those of drug oxidation.

Data set [8] can be described thus: Metabolic stability in rat liver microsomes assessed as extraction ratio at 1 uM after 5 to 60 mins in presence of NADPH by LC-MS/MS analysis. Conditions: time 5-60 min, read-out: ERH. The data set is classed as ADME, Microsome. The procedure, abridged: as §3
A short description of data set [9]: Clearance in Sprague-Dawley rat at 0.5 mg/kg, iv using 20% HP-beta-CD formulation by LC-MS/MS analysis. The format is ADME, organism-based. Conditions: in vivo. The procedure, abridged: (§4)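 Rat PK with IV and PO dosing, n=3. The usual doses were 0.5 mg/kg IV and 2.5 mg/kg PO in 20% HP-β-CD. One compound was instead given at 0.1 mg/kg IV and 0.5 mg/kg PO.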

Data set [10] is described as follows: Volume of distribution at steady state in Sprague-Dawley rat at 0.5 mg/kg, iv or 2.5 mg/kg, po using 20% HP-beta-CD formulation by LC-MS/MS analysis. As to conditions: in vivo, read-out: Vdss. The format is ADME, organism-based. The procedure, abridged:
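Rat PK at 0.5 mg/kg i.v. and 2.5 mg/kg p.o., vehicle 20% HP-β-CD. n=3, values given as mean ± SD.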

The nature of data set [11]: Half life in Sprague-Dawley rat at 0.5 mg/kg, iv or 2.5 mg/kg, po using 20% HP-beta-CD formulation by LC-MS/MS analysis. The data set is classed as ADME, organism-based. Conditions: in vivo. The procedure, abridged: (§5)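 Rats dosed 0.5 mg/kg i.v. and 2.5 mg/kg p.o., n=3 ± SD. Default vehicle is 20% HP-β-CD; one PK set used 1:1 PEG400/water and another 30% SBE-β-CD.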

Data set [12] is described as follows: Cmax in Sprague-Dawley rat at 0.5 mg/kg, iv or 2.5 mg/kg, po using 20% HP-beta-CD formulation by LC-MS/MS analysis. The data set is classed as ADME, organism-based. More on the design: dose 2.5 mg/kg. Conditions: in vivo. The procedure, abridged:
as §4

Data set [13] can be described thus: Oral bioavailability in Sprague-Dawley rat at 2.5 mg/kg using 20% HP-beta-CD formulation by LC-MS/MS analysis. The format is ADME, organism-based. Conditions: in vivo. The gist of the method: as §5
The nature of data set [14]: Negative allosteric modulation of human GluN1a/GluN2A receptor expressed in CHO cells assessed as inhibition of glutamate and glycine-induced calcium flux preincubated for 5 mins followed by glutamate and glycine addition and measured after 5 mins by calcium 5 dye based FLIPR assay. The data set is classed as cell-based. The procedure, abridged: as §1
The nature of data set [15]: Negative allosteric modulation of human GluN1a/GluN2C receptor expressed in CHO cells assessed as inhibition of glutamate and glycine-induced calcium flux preincubated for 5 mins followed by glutamate and glycine addition and measured after 5 mins by calcium 5 dye based FLIPR assay. The data set is classed as cell-based. The procedure, abridged:
as §1

A short description of data set [16]: Negative allosteric modulation of human GluN1a/GluN2D receptor expressed in CHO cells assessed as inhibition of glutamate and glycine-induced calcium flux preincubated for 5 mins followed by glutamate and glycine addition and measured after 5 mins by calcium 5 dye based FLIPR assay. The format is cell-based. The gist of the method: as §1
The nature of data set [17]: Protein binding in human plasma at 1 uM after 6 hrs by equilibrium dialysis method. The format is ADME, cell-free. Conditions: read-out: PPB (converted).
The nature of data set [18]: Stability of compound in phosphate buffer at pH 2 assessed as drug decomposition measured after 24 h. Conditions: pH 2, 24 h.
Data set [19] in a line: Stability of compound in phosphate buffer at pH 7 assessed as drug decomposition measured after 24 h. As to conditions: pH 7, 24 h.

Sequence of Voltage-gated inwardly rectifying potassium channel KCNH2 (Q12809 whole entry): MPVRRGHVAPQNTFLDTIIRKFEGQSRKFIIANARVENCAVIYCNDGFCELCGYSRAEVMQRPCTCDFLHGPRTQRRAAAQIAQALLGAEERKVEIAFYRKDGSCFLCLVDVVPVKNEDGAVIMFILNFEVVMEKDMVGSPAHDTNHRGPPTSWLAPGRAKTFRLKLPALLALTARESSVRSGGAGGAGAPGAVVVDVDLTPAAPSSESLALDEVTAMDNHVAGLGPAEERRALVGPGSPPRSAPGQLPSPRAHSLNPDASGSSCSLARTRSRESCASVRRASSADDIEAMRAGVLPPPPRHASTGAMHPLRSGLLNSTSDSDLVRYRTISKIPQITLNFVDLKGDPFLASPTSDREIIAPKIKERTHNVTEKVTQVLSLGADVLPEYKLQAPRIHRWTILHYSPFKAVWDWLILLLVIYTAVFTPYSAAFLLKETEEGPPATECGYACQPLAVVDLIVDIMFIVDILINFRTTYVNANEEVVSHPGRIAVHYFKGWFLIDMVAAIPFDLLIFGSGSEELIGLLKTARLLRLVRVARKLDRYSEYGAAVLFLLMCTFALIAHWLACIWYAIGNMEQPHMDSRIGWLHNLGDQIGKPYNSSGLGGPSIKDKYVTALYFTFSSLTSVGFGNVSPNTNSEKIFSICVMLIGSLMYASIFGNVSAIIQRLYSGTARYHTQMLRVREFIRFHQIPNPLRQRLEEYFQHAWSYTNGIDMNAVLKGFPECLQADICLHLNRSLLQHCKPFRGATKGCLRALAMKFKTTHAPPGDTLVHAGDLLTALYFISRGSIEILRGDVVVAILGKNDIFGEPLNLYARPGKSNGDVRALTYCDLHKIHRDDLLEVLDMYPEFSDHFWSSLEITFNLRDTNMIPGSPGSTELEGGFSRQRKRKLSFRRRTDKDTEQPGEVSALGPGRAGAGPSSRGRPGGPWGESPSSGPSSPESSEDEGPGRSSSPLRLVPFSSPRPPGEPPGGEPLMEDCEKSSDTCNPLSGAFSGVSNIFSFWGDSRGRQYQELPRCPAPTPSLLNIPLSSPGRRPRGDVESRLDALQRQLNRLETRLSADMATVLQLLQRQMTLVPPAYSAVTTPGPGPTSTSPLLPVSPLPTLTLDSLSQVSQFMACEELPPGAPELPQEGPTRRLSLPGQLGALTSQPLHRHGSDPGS

`Cn1c(=O)n(CC(=O)N2CC(F)C2)c2cc(-c3cccc(C(F)(F)F)c3)cnc21`: the pIC50 is 6.93 in data set [1] and less than 5.00 in [5]. Also, the solubility at 72 h in data set [2] is 17 µM (≈ 6.94 µg/mL); in [3], 16 µM (≈ 6.53 µg/mL). Moreover, the efflux ratio at 1 h, 5 µM in data set [4] was 7. Further, the pKi in [6] is 7.60. In addition, the hepatic extraction ratio at 1 µM is less than 0.3 in data set [7] and less than 0.2 in data set [8].
On to `Cn1c(=O)n(CC(=O)N2CCC2)c2cc(-c3ccc(C4CC4)s3)cnc21`, for which the pIC50 in data set [1] is 7.09; in [5], less than 5.00. Also, the pKi in data set [6] was 7.20.
Take `Cc1csc(-c2cnc3c(c2)n(CC(=O)N(C)C)c(=O)n3C)c1`: the pIC50 is 6.67 in data set [1] and less than 5.00 in data set [5]. For the same molecule, the results for the solubility at 72 h in [2] and in data set [3] were 31 µM (≈ 10.2 µg/mL) and 25 µM (≈ 8.26 µg/mL), respectively. Besides, in [4], the efflux ratio at 1 h, 5 µM stood at 3.5. For the same molecule, the pKi in [6] was 6.57. Also, the hepatic extraction ratio at 1 µM in [7] came out at 0.59; in data set [8], 0.82.
Consider `Cc1ccc(-c2cnc3c(c2)n(CC(=O)N2CCC2)c(=O)n3C)s1`, for which the pIC50 in [1] was 7.60; in [5], less than 5.00. The results for the solubility at 72 h in [2] and in data set [3] were 39 µM (≈ 13.4 µg/mL) and 48 µM (≈ 16.4 µg/mL), respectively. Also, the efflux ratio at 1 h, 5 µM in data set [4] is 3.2. The molecule further gave a negative logarithm of the Ki (pKi) in data set [6] of 7.36. The hepatic extraction ratio at 1 µM in data set [7] turned out to be 0.56; in data set [8], 0.78. The clearance in data set [9] was determined as 114 mL/min/kg. In [10], the Vd was determined as 1.1 L/kg. Besides, the half-life in data set [11] is 12 min. In data set [12], this molecule came in with a Cmax of 6 ng/mL. This molecule also had a bioavailability in data set [13] of 1%.
With `O=C(Cn1c(=O)[nH]c2ncc(-c3cccc(C(F)(F)F)c3)cc21)NC1CC1`, the negative logarithm of the IC50 (pIC50) in [14], in data set [15], in [16] and in data set [5] was less than 5.00 throughout. In addition, the solubility at 72 h in data set [2] and in data set [3] was less than 4 µM throughout. In addition, in [17], the fraction unbound at 6 h, 1 µM is 0.004.
For `Cn1c(=O)n(CC(=O)N2CCC2)c2cc(-c3cccc(C(F)(F)F)c3)cnc21`, the pIC50 is 7.01 in data set [1] and less than 5.00 in data set [5]. In addition, the solubility at 72 h is 19 µM (≈ 7.42 µg/mL) in [2] and 23 µM (≈ 8.98 µg/mL) in [3]. The efflux ratio at 1 h, 5 µM in [4] was found to be 9. In addition, the fraction unbound at 6 h, 1 µM in data set [17] was 0.052. In data set [6], this molecule gave a pKi of 7.72. Besides, the results for the hepatic extraction ratio at 1 µM in data set [7] and in [8] were less than 0.3 and less than 0.2, respectively.
Take `Cn1c(=O)n(CC(=O)N2CCC2)c2cc(-c3cc(C(F)F)cs3)cnc21`: the pIC50 in [1] is 7.10; in data set [5] it was less than 5.00. In addition, the efflux ratio at 1 h, 5 µM in [4] turned out to be 9.1. In [6], this molecule gave a pKi of 7.23. For the same molecule, the hepatic extraction ratio at 1 µM was less than 0.3 in [7] and 0.52 in data set [8]. Further, the Stabilty result in data set [18] and in data set [19] was “Unstable” each time.
Turning to `Cn1c(=O)n(CC(=O)N2CCC2)c2cc(-c3ccc(C(F)F)s3)cnc21`, the results for the pIC50 in data set [1] and in [5] were 8.22 and less than 5.00, respectively. The efflux ratio at 1 h, 5 µM in data set [4] stood at 5.8. The molecule further had a negative-log Ki (pKi) in data set [6] of 7.72. The hepatic extraction ratio at 1 µM in data set [7] was determined as 0.46; in [8], 0.58. Also, the Stabilty entry in [18] and in data set [19] was “Unstable” in each case.
`CN(C)C(=O)Cn1c(=O)n(C)c2ncc(-c3cccc(C(F)(F)F)c3)cc21`: the pIC50 in data set [1] was 7.33; in [5], less than 5.00. Further, the solubility at 72 h in data set [2] and in [3] was 6 µM (≈ 2.27 µg/mL) in each case. The efflux ratio at 1 h, 5 µM in [4] turned out to be 7. In addition, in [6], the negative logarithm of the Ki (pKi) is 7.72. The hepatic extraction ratio at 1 µM in [7] came out at 0.38; in data set [8], 0.31.
